Tests used:
[1] = target: T1, Gamma-aminobutyric acid receptor subunit alpha-1 (Homo sapiens, UniProt P14867+P18507+P47870); test: Displacement of [3H]Ro15-4513 from GABAA alpha-1-beta-2-gamma-2 receptor expressed in Sf9 baculovirus system
T1 sequence (P14867 whole entry): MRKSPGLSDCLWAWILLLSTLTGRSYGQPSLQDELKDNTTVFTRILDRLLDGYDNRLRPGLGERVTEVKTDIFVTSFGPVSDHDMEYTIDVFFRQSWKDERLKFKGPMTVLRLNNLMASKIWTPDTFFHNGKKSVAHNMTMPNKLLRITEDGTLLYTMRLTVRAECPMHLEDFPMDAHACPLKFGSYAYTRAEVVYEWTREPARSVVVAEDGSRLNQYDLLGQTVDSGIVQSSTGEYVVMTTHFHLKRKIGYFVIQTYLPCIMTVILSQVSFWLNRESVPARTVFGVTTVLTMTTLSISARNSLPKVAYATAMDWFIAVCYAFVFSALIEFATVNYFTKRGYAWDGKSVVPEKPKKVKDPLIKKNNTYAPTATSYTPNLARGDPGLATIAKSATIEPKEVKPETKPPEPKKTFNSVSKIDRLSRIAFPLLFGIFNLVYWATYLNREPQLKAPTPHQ
Method in brief: (§1)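 Homogenates of Sf-9 cells infected 60 h earlier with baculoviruses for each of the three subunits (2 MOI, equimolar), in 50 mM Tris-HCl pH 7.7. Competition against 0.5–1.0 nM [3H]-Ro15-4513, with unlabeled ligand from 40 pM to 10 µM (ethanol below 0.1%). Incubated 90 min at 0 °C, in triplicate. Separated by rapid filtration and read by scintillation counting.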

[2] = target: T2, Gamma-aminobutyric acid receptor subunit alpha-5 (Homo sapiens, UniProt P18507+P31644+P47870); test: Displacement of [3H]Ro15-4513 from GABAA alpha-5-beta-2-gamma-2 receptor expressed in Sf9 baculovirus system; method in brief: as §1
T2 sequence (P31644 whole entry): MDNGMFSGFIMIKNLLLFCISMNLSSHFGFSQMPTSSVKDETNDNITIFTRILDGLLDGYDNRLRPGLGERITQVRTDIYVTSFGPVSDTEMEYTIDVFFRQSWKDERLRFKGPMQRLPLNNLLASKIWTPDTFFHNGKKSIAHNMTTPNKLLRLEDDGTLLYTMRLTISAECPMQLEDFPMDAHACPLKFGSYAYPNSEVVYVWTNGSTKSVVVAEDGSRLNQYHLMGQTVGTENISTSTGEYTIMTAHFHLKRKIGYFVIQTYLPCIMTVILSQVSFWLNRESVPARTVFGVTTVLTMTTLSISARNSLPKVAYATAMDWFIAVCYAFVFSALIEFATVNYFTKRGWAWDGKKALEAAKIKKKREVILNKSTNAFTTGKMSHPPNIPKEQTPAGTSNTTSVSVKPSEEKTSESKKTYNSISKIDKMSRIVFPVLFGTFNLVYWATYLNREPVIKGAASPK

[3] = target: T1, Gamma-aminobutyric acid receptor subunit alpha-1; test: Binding affinity to GABAA alpha-1-beta-2-gamma-2 receptor
[4] = target: T2, Gamma-aminobutyric acid receptor subunit alpha-5; test: Binding affinity to GABAA alpha-5-beta-2-gamma-2 receptor
Method in brief: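 Sf-9 insect cells infected with baculovirus carrying α5, β2 and γ2 subunits in equimolar ratio (2 MOI), harvested 60 h post-infection, then homogenized in 50 mM Tris-HCl pH 7.7. Incubated 90 min at 0 °C in triplicate; filtration and scintillation counting.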

[5] = target: T3, GABA-A receptor; alpha-1/beta-3/gamma-2 (Homo sapiens, UniProt P14867+P18507+P28472); test: Binding affinity to GABAA alpha-1-beta-3-gamma-2 receptor; assay type: protein-complex assay
T3 sequence (P14867 whole entry): T1 sequence (P14867 whole entry)
T3 sequence (P18507 whole entry): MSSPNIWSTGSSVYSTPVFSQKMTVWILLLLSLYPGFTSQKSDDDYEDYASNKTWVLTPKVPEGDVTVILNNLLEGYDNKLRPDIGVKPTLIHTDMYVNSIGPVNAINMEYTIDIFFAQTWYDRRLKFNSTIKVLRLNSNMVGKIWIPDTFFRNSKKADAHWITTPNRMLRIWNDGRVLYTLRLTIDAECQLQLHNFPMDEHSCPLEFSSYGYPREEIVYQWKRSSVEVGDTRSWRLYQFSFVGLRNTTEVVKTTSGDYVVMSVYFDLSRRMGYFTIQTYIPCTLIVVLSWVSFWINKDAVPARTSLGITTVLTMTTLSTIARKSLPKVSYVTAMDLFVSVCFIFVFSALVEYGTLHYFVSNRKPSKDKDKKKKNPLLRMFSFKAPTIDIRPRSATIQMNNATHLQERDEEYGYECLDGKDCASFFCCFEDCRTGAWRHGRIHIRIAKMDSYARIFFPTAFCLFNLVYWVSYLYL
T3 sequence (P28472 whole entry): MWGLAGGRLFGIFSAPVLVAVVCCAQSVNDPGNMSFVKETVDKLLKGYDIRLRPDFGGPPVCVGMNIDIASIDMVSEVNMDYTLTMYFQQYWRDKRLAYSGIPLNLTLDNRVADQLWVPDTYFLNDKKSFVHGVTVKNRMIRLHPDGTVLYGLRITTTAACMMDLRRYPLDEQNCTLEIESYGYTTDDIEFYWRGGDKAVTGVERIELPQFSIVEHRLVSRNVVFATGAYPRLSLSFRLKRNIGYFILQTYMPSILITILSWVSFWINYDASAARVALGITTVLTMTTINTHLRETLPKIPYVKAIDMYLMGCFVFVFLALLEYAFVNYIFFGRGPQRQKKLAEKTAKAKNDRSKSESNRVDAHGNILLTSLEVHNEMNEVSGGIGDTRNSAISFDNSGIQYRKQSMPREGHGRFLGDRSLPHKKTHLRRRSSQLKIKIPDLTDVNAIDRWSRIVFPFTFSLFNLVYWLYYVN

SMILES | Kd [3] [µM] | Kd [4] [µM] | Ki [5] [µM] | Ki [4] [µM] | also measured
CSC1SC(C(=O)c2ccc(Cl)cc2)C2CCCC(=O)C12 (configuration not stated) |  |  |  |  | IC50 [1]: 0.58 µM; IC50 [2]: 0.55 µM
CN1C(=O)CN=C(c2ccccc2)c2ccccc21 |  |  |  |  | IC50 [1]: > 10 µM; IC50 [2]: > 10 µM
CC(C)(C)OC(=O)c1cc2c3ccccc3nc-2c[nH]1 | 0.001 | 0.111 |  |  | 
Cn1c(=O)c2cc(Cl)ccc2n2cnc(CCl)c12 |  |  | 0.5 | 0.5 | 
CSc1nccc(-c2ccc(S(=O)(=O)Nc3ccc(Cl)cc3)s2)n1 |  |  |  |  | IC50 [1]: 0.47 µM; IC50 [2]: > 10 µM
Cn1c(=O)c2cc(C#C[Si](C)(C)C)ccc2n2cnc(C(=O)OC(C)(C)C)c12 | 0.197 | 0.058 |  |  | 
O=C1C2C=Nc3ccccc3C2=NN1c1ccccc1 (configuration not stated) [CGS-8216] | 0.0083 | 0.2 |  |  | 
COc1ccc(-n2nc3c4ccccc4[nH]cc-3c2=O)cc1 | 0.0001 | 0.005 |  |  | 
COCc1c(C(=O)OC(C)C)ncc2[nH]c3ccc(OCc4ccccc4)cc3c12 [ABECARNIL] | 0.001 | 0.0084 |  |  | 
Cn1c(=O)c2cc(Cl)ccc2n2cnc(CO)c12 |  |  | > 0.3 | > 0.3 | 
Cn1c(=O)c2cc(Cl)ccc2n2cnc(C(=O)OC(C)(C)C)c12 |  |  | 0.0173 | 0.00065 | 
CCCCC(=O)c1ncn2c3ccc(Cl)cc3c(=O)n(C)c12 |  |  | 1.58 | 0.166 | 
Cn1c(=O)c2cc(Cl)ccc2n2cnc(C(=O)OCC3CC3)c12 |  |  | 0.0164 | 0.0098 | 
Nc1c(C(=O)c2ccc(Cl)cc2)sc2ccccc12 |  |  |  |  | IC50 [1]: 1 µM; IC50 [2]: 1 µM
CCOC(=O)c1ncn2c3ccc(C#C[Si](C)(C)C)cc3c(=O)n(C)c12 | 0.121 | 0.005 |  |  | 
CCOC(=O)c1ncn2c1[C@@H]1CCN1C(=O)c1cc(C#C[Si](C)(C)C)ccc1-2 | 0.083 | 0.0026 |  |  | 

Source: ChEMBL document CHEMBL1157475, “Selective influence on contextual memory: physiochemical properties associated with selectivity of benzodiazepine ligands at GABAA receptors containing the alpha5 subunit” (J Med Chem, 2008)
